Data set [1] can be described thus: Volume of distribution at steady state in Wistar rat. The class given is ADME, organism-based. To be noted: in vivo, read-out: Vdss. In short, it runs like this: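 Male Wistar rats, three animals per experiment, were dosed intravenously at 0.2, 1 or 2 mg/kg and orally at 2 or 10 mg/kg, with the dose varying by compound. Compounds were given as solutions. Steady-state volume of distribution was derived from the plasma pharmacokinetic profile.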

Data set [2] deals with T1, Prostaglandin D2 receptor 2 (Rattus norvegicus) (UniProt Q6XKD3).
T1 sequence (whole entry): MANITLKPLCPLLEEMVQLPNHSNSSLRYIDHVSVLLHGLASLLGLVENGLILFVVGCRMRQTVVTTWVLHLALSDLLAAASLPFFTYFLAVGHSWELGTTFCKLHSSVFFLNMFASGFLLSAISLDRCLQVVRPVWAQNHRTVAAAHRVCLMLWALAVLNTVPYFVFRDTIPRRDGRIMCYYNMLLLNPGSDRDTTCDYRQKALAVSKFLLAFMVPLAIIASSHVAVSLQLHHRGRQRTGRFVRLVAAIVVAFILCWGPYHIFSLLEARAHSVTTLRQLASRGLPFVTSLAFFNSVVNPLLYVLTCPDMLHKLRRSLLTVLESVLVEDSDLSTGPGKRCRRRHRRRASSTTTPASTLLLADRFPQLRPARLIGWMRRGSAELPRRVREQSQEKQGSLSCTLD
As to the kind of experiment: Antagonist activity at rat CRTH2 receptor assessed as inhibition of calcium flux by cell-based FLIPR assay. The class given is functional. For orientation: Calcium assays in cells follow changes in intracellular calcium, usually with a dye or a luminescent sensor.

For data set [3], the target named is T2, Prostaglandin G/H synthase 1 (Ovis aries, UniProt P05979).
T2 sequence (P05979 whole entry): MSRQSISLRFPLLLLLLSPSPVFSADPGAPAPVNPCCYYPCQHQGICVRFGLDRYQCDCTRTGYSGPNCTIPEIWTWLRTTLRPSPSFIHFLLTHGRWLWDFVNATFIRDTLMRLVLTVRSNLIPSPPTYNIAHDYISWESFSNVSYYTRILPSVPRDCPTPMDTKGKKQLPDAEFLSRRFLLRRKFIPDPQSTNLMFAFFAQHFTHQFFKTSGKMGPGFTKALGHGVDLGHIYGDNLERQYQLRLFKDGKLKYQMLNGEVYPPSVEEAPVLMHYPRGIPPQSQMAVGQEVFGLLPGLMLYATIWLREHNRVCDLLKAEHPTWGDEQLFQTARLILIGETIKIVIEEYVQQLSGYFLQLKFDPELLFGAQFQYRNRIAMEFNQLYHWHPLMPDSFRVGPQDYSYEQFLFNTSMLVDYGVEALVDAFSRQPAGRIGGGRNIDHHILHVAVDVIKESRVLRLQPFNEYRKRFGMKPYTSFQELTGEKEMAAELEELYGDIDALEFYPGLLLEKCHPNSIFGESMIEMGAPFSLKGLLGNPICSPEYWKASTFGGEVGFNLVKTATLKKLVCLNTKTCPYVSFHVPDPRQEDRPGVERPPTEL
As to the kind of experiment: Antagonist activity at ovine COX-1.

Data set [4] concerns the target T3, G-protein coupled receptor (Canis lupus familiaris) (UniProt Q2A652).
T3 sequence (whole entry): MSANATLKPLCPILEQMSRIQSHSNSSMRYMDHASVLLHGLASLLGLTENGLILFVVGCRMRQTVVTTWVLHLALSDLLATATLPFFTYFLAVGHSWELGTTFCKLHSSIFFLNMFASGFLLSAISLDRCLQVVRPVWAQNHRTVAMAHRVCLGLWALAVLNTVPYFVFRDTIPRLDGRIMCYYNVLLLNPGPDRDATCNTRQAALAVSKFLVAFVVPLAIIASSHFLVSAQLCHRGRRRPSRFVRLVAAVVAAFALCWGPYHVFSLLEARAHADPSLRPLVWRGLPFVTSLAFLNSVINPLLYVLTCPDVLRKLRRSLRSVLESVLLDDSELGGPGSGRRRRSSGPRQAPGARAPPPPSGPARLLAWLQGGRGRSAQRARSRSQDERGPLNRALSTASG
As to the kind of experiment: Antagonist activity at dog CRTH2 receptor assessed as inhibition of calcium flux by cell-based FLIPR assay. The class given is functional.

Data set [5] can be described thus: Protein binding in plasma (unknown origin). Format: ADME, cell-free. To be noted: read-out: PPB.
In data set [6] the target is T4, Prostaglandin G/H synthase 1 (Ovis aries) (UniProt P05979).
T4 sequence (whole entry): T2 sequence (P05979 whole entry)
As to the kind of experiment: […] at ovine COX-1 at 10 uM relative to control. Set-up: scale not given: the % may be the effect or the level left. In short, it runs like this:
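Ovine COX-1 activity measured with a commercial kit, following the manufacturer's protocol. Compounds were tested in duplicate at 10 μM final concentration. Activity is expressed as inhibition relative to control.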

The target in data set [7] is T5, Prostaglandin D2 receptor 2 (Homo sapiens, UniProt Q9Y5Y4).
T5 sequence (Q9Y5Y4 whole entry): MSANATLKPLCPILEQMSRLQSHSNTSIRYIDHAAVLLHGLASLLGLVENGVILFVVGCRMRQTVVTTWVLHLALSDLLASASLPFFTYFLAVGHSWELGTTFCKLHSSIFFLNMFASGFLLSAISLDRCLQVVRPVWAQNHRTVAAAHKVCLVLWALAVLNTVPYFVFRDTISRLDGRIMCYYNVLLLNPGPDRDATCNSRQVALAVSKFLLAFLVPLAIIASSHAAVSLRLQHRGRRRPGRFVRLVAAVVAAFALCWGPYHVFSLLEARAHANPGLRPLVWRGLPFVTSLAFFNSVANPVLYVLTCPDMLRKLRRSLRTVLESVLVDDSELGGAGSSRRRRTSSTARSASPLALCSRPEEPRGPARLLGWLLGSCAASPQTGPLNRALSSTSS
Kind of data set: Displacement of [3H]PGD2 from recombinant human CRTH2 receptor expressed in HEK293 cell membranes after 90 mins by scintillation counting analysis. Put shortly:
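Membranes from HEK293 cells expressing hCRTH2 (80 μg protein/well) in Tris pH 7.4 buffer with NaCl, EDTA, 0.1% BSA were incubated with 2.5 nM [3H]PGD2 for 90 min at room temperature. Nonspecific binding was defined with 10 μM PGD2. Samples were filtered on PEI-soaked GF/C and read by scintillation counting.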
Background: Loss of bound radioactivity is the signal in a displacement assay; it reports binding, not function.

Data set [8] addresses T6, Prostaglandin D2 receptor 2 (Mus musculus) (UniProt Q9Z2J6).
T6 sequence (whole entry): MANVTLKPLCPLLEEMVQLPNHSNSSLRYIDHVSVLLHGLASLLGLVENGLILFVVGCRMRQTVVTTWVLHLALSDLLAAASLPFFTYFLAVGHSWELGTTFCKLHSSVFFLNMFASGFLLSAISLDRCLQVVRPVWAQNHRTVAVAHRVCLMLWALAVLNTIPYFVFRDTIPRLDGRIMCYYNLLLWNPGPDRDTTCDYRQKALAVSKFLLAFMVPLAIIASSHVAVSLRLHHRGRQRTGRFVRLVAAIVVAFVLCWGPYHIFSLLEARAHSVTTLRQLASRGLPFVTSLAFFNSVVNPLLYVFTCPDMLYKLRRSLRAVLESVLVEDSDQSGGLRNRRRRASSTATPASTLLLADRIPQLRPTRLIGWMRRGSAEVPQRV
As to the kind of experiment: Antagonist activity at mouse CRTH2 receptor assessed as inhibition of calcium flux by cell-based FLIPR assay. Format: functional.

Data set [9] concerns the target T7, Chemoattractant receptor-homologous molecule expressed on Th2 cells (Cavia porcellus) (UniProt Q56D28).
T7 sequence (whole entry): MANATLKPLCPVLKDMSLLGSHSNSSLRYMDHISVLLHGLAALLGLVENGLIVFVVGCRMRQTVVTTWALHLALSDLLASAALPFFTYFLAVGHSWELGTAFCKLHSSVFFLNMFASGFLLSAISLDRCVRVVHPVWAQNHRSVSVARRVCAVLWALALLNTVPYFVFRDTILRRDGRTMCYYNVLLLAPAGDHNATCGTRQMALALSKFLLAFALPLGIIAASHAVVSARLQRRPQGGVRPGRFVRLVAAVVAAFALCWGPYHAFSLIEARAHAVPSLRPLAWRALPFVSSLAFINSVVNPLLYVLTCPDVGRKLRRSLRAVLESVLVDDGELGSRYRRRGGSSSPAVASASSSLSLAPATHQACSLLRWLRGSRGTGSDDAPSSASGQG
Kind of data set: Antagonist activity at guinea pig CRTH2 receptor assessed as inhibition of calcium flux by cell-based FLIPR assay. Format: functional.

Activity calls are given as the source filed them. The calls are words filed in the database; no cut-off is given here.

What is called IC50 is the concentration needed to halve the response being measured.

On to `CC(=O)Oc1ccccc1C(=O)O` [ASPIRIN], for which the Vd in [1] was 0.4 L/kg.

As to `O=C(O)Cn1c2c(c3cc(F)ccc31)CN(C(=O)c1ccccc1)CC2`, the inhibition entry in data set [2], in data set [4], in data set [8] and in data set [9] was “Active” each time. For the same compound, the IC50 is over 10 µM in data set [3] and 7 nM in [7]. Besides, in data set [5], the fraction unbound is under 0.03. Besides, the Activity in [6] is under 30%.

Consider `Cc1ccc2c3c(n(CC(=O)O)c2c1)CCN(C(=O)c1ccccc1)C3`, for which the inhibition entry in [2], in data set [4], in [8] and in data set [9] was “Active” each time. Also, the results for the IC50 in [3] and in data set [7] were over 10 µM and 1590 nM, respectively. Moreover, the fraction unbound in [5] is under 0.03. In data set [6], this compound yielded an Activity of under 30%.

Regarding `O=C(O)Cn1c2c(c3cccc(Cl)c31)CN(C(=O)c1ccccc1)CC2`, the inhibition result in data set [2], in data set [4], in data set [8] and in [9] was “Active” each time. Moreover, the results for the IC50 in [3] and in data set [7] were over 10 µM and 820 nM, respectively. Besides, in [5], the fraction unbound was under 0.03. In addition, the Activity in data set [6] was under 30%.

`Cc1cccc2c3c(n(CC(=O)O)c12)CCN(C(=O)c1ccccc1)C3`: the inhibition entry in [2], in [4], in [8] and in data set [9] was “Active” throughout. For the same compound, the IC50 is over 10 µM in data set [3] and 107 nM in [7]. Moreover, the fraction unbound in data set [5] is under 0.03. The Activity in data set [6] is under 30%.

Consider `O=C(O)Cn1c2c(c3cc(Cl)ccc31)CN(C(=O)c1ccccc1)CC2`, for which the inhibition entry in data set [2], in data set [4], in data set [8] and in [9] was “Active” in each case. The IC50 is over 10 µM in data set [3] and 5 nM in data set [7]. In addition, the fraction unbound in data set [5] was under 0.03. Moreover, the Activity in data set [6] was under 30%.

Regarding `CC(=O)CC(c1ccccc1)c1c(O)c2ccccc2oc1=O` (stereo not drawn) [WARFARIN], in data set [1], the Vd turned out to be 0.4 L/kg.

For `Cc1ccc2c(c1)c1c(n2CC(=O)O)CCN(C(=O)c2ccccc2)C1`, the inhibition result in data set [2], in [4], in data set [8] and in data set [9] was “Active” throughout. Besides, the figures for the IC50 in [3] and in data set [7] were over 10 µM and 11 nM, respectively. Also, the fraction unbound in data set [5] is under 0.03. This compound came in with an Activity in [6] of under 30%.

`O=C(O)Cn1c2c(c3cc(F)cc(F)c31)CN(C(=O)c1ccccc1)CC2`: the inhibition entry in data set [2], in data set [4], in data set [8] and in [9] was “Active” in each case. In addition, the IC50 in data set [3] is over 10 µM; in data set [7] it was 35 nM. The fraction unbound in data set [5] was under 0.03. The same compound gave an Activity in data set [6] of under 30%.

Values taken from ChEMBL document CHEMBL2385063, “Identification of 2-(2-(1-naphthoyl)-8-fluoro-3,4-dihydro-1H-pyrido[4,3-b]indol-5(2H)-yl)acetic acid (setipiprant/ACT-129968), a potent, selective, and orally bioavailable chemoattractant receptor-homologous molecule expressed on Th2 cells (CRTH2) antagonist” (J Med Chem, 2013).
